ChEMBL document CHEMBL3763019, “Discovery of benzenesulfonamide derivatives as potent PI3K/mTOR dual inhibitors with in vivo efficacies against hepatocellular carcinoma” (Bioorg Med Chem, 2016)

Legend:
[1] = Antiproliferative activity against human OVCAR4 cells incubated for 48 hrs by sulforhodamine B assay; format: functional; conditions: OVCAR-4, 48 h
Summary of the method: (§1)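 Run externally by the US National Cancer Institute as part of its 60 human cancer cell line cytotoxicity screen (NCI-60).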

[2] = Antiproliferative activity against human OVCAR5 cells incubated for 48 hrs by sulforhodamine B assay; format: functional; conditions: OVCAR-5, 48 h; summary of the method: as §1
[3] = Antiproliferative activity against human NCI-ADR-RES cells incubated for 48 hrs by sulforhodamine B assay; format: functional; summary of the method: as §1
[4] = Antiproliferative activity against human SKOV3 cells incubated for 48 hrs by sulforhodamine B assay; format: functional; conditions: SK-OV-3, 48 h; summary of the method: as §1
[5] = Antiproliferative activity against human RXF393 cells incubated for 48 hrs by sulforhodamine B assay; format: functional; conditions: RXF 393, 48 h; summary of the method: as §1
[6] = Antiproliferative activity against human DU145 cells incubated for 48 hrs by sulforhodamine B assay; format: functional; conditions: DU-145, 48 h; summary of the method: as §1
MDA-MB-231 = assay: Antiproliferative activity against human MDA-MB-231 cells incubated for 48 hrs by sulforhodamine B assay; format: functional; conditions: MDA-MB-231, 48 h; summary of the method: as §1
[7] = Antiproliferative activity against human BT549 cells incubated for 48 hrs by sulforhodamine B assay; format: functional; conditions: BT-549, 48 h; summary of the method: as §1
[8] = target: Serine/threonine-protein kinase mTOR (Homo sapiens, UniProt P42345); assay: Inhibition of insulin-stimulated mTOR phosphorylation in human A549 cells after 30 mins by Western blot analysis; format: cell-based
Summary of the method: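 A549 cells were insulin-stimulated for 2 h, then exposed to four compound concentrations for 30 min. Lysis was in ice-cold RIPA buffer, protein was quantified by BCA, and lysates were run on 10% SDS-PAGE and transferred to nitrocellulose. Detection was by infrared imaging, with β-actin as loading control.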

[9] = Antitumor activity against human Bel7404 cells xenografted in BALB/c nude mouse assessed as reduction in tumor volume at 30 mg/kg, po qd for 14 consecutive days relative to control; format: functional, BEL-7404; parameters: scale not given: the % may be the effect or the level left
Summary of the method: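 Male BALB/c nude mice carried implanted BEL-7404 tumours and were randomized once tumours reached 100–300 mm³ (about 12 days); there were 6 per treated group and 8 controls. Drug in 5% polysorbate 80/water was given orally once daily for 14 days from day 13. Tumour volume (1/2·a·b·b) and body weight were tracked, with sacrifice on day 29. The read-out was relative tumour volume versus vehicle, reported as mean SE.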

[10] = Half life in rat liver microsomes; format: ADME
K562 = assay: Antiproliferative activity against human K562 cells incubated for 48 hrs by sulforhodamine B assay; format: functional; conditions: K562, 48 h; summary of the method: as §1
A549 = assay: Antiproliferative activity against human A549 cells incubated for 48 hrs by sulforhodamine B assay; format: functional; conditions: A549, 48 h; summary of the method: as §1
[11] = Antiproliferative activity against human HOP62 cells incubated for 48 hrs by sulforhodamine B assay; format: functional; conditions: HOP-62, 48 h; summary of the method: as §1
NCI-H23 = assay: Antiproliferative activity against human NCI-H23 cells incubated for 48 hrs by sulforhodamine B assay; format: functional; conditions: NCI-H23, 48 h; summary of the method: as §1
NCI-H322M = assay: Antiproliferative activity against human NCI-H322M cells incubated for 48 hrs by sulforhodamine B assay; format: functional; summary of the method: as §1
[12] = Antiproliferative activity against human COLO205 cells incubated for 48 hrs by sulforhodamine B assay; format: functional; conditions: COLO 205, 48 h; summary of the method: as §1
[13] = Antiproliferative activity against human HCC2998 cells incubated for 48 hrs by sulforhodamine B assay; format: functional; conditions: HCC 2998, 48 h; summary of the method: as §1
[14] = Antiproliferative activity against human HCT116 cells incubated for 48 hrs by sulforhodamine B assay; format: functional; conditions: HCT-116, 48 h; summary of the method: as §1
[15] = Antiproliferative activity against human HCT15 cells incubated for 48 hrs by sulforhodamine B assay; format: functional; conditions: HCT-15, 48 h; summary of the method: as §1
HT-29 = assay: Antiproliferative activity against human HT-29 cells incubated for 48 hrs by sulforhodamine B assay; format: functional; conditions: HT-29, 48 h; summary of the method: as §1
KM12 = assay: Antiproliferative activity against human KM12 cells incubated for 48 hrs by sulforhodamine B assay; format: functional; conditions: KM12, 48 h; summary of the method: as §1
[16] = Antiproliferative activity against human SW620 cells incubated for 48 hrs by sulforhodamine B assay; format: functional; conditions: SW-620, 48 h; summary of the method: as §1
[17] = Antiproliferative activity against human SF268 cells incubated for 48 hrs by sulforhodamine B assay; format: functional; conditions: SF-268, 48 h; summary of the method: as §1
[18] = Antiproliferative activity against human SNB19 cells incubated for 48 hrs by sulforhodamine B assay; format: functional; conditions: SNB-19, 48 h; summary of the method: as §1
[19] = Antiproliferative activity against human LOXIMVI cells incubated for 48 hrs by sulforhodamine B assay; format: functional; conditions: LOX IMVI; summary of the method: as §1
Malme-3M = assay: Antiproliferative activity against human MALME-3M cells incubated for 48 hrs by sulforhodamine B assay; format: functional; summary of the method: as §1
M14 = assay: Antiproliferative activity against human M14 cells incubated for 48 hrs by sulforhodamine B assay; format: functional; conditions: M14, 48 h; summary of the method: as §1
SK-MEL-28 = assay: Antiproliferative activity against human SK-MEL-28 cells incubated for 48 hrs by sulforhodamine B assay; format: functional; conditions: SK-MEL-28, 48 h; summary of the method: as §1
[20] = Antiproliferative activity against human UACC62 cells incubated for 48 hrs by sulforhodamine B assay; format: functional; conditions: UACC-62, 48 h
[21] = read-out: pLC50 (the source's name) (converted)

Q: With `COc1ncc(-c2ccc3nccc(C#CCN4CCN(S(C)(=O)=O)CC4)c3c2)cc1NS(=O)(=O)c1ccc(F)cc1F` as the compound, how does the GI50 [1] read?
A: 257 nM

Q: And the CC50 [1, 21]?
A: 46800 nM

Q: And the TGI ([1]; read-out: pTGI (converted))?
A: 11500 nM

Q: And the GI50 [2]?
A: 37.1 nM

Q: And the CC50 [2, 21]?
A: 60300 nM

Q: What about the TGI ([2]; read-out: pTGI (converted)) of the same compound?
A: 16200 nM

Q: What about the GI50 [3] of the same compound?
A: 355 nM

Q: What about the CC50 [3, 21] of the same compound?
A: 79400 nM

Q: What about the TGI ([3]; read-out: pTGI (converted)) of the same compound?
A: 12000 nM

Q: What about the GI50 [4] of the same compound?
A: 17.4 nM

Q: And the CC50 [4, 21]?
A: 33900 nM

Q: What about the TGI ([4]; read-out: pTGI (converted)) of the same compound?
A: 229 nM

Q: What about the GI50 [5] of the same compound?
A: 51.3 nM

Q: And the CC50 [5, 21]?
A: 11700 nM

Q: And the TGI ([5]; read-out: pTGI (converted))?
A: 427 nM

Q: And the GI50 [6]?
A: 100 nM

Q: And the CC50 [6, 21]?
A: 41700 nM

Q: What about the TGI ([6]; read-out: pTGI (converted)) of the same compound?
A: 12900 nM

Q: What about the GI50 (MDA-MB-231) of the same compound?
A: 437 nM

Q: What about the CC50 (MDA-MB-231; [21]) of the same compound?
A: 72400 nM

Q: What about the TGI (MDA-MB-231; read-out: pTGI (converted)) of the same compound?
A: 19500 nM

Q: What about the GI50 [7] of the same compound?
A: 41.7 nM

Q: What about the CC50 [7, 21] of the same compound?
A: 4570 nM

Q: What about the TGI ([7]; read-out: pTGI (converted)) of the same compound?
A: 813 nM

Q: And the inhibition [8]?
A: Dose-dependent effect

Q: And the Activity [9]?
A: 52%

Q: What about the half-life [10] of the same compound?
A: 29 min

Q: And the GI50 (K562)?
A: 646 nM

Q: What about the CC50 (K562; [21]) of the same compound?
A: > 100000 nM

Q: What about the TGI (K562; read-out: pTGI (converted)) of the same compound?
A: 17000 nM

Q: What about the GI50 (A549) of the same compound?
A: 72.4 nM

Q: And the CC50 (A549; [21])?
A: 44700 nM

Q: What about the TGI (A549; read-out: pTGI (converted)) of the same compound?
A: 5500 nM

Q: And the GI50 [11]?
A: < 10 nM

Q: And the CC50 [11, 21]?
A: 63100 nM

Q: What about the TGI ([11]; read-out: pTGI (converted)) of the same compound?
A: 2820 nM

Q: What about the GI50 (NCI-H23) of the same compound?
A: 295 nM

Q: And the CC50 (NCI-H23; [21])?
A: 20000 nM

Q: And the TGI (NCI-H23; read-out: pTGI (converted))?
A: 2690 nM

Q: What about the GI50 (NCI-H322M) of the same compound?
A: 110 nM

Q: And the CC50 (NCI-H322M; [21])?
A: 36300 nM

Q: What about the TGI (NCI-H322M; read-out: pTGI (converted)) of the same compound?
A: 6920 nM

Q: And the GI50 [12]?
A: 42.7 nM

Q: What about the CC50 [12, 21] of the same compound?
A: 7240 nM

Q: What about the TGI ([12]; read-out: pTGI (converted)) of the same compound?
A: 1120 nM

Q: What about the GI50 [13] of the same compound?
A: 61.7 nM

Q: What about the CC50 [13, 21] of the same compound?
A: 3980 nM

Q: And the TGI ([13]; read-out: pTGI (converted))?
A: 1120 nM

Q: What about the GI50 [14] of the same compound?
A: 138 nM

Q: And the CC50 [14, 21]?
A: 5750 nM

Q: What about the TGI ([14]; read-out: pTGI (converted)) of the same compound?
A: 1660 nM

Q: What about the GI50 [15] of the same compound?
A: 55 nM

Q: And the CC50 [15, 21]?
A: 6610 nM

Q: What about the TGI ([15]; read-out: pTGI (converted)) of the same compound?
A: 1350 nM

Q: What about the GI50 (HT-29) of the same compound?
A: 20.4 nM

Q: And the CC50 (HT-29; [21])?
A: 35500 nM

Q: And the TGI (HT-29; read-out: pTGI (converted))?
A: 1510 nM

Q: And the GI50 (KM12)?
A: 275 nM

Q: And the CC50 (KM12; [21])?
A: 4790 nM

Q: And the TGI (KM12; read-out: pTGI (converted))?
A: 1480 nM

Q: And the GI50 [16]?
A: 229 nM

Q: And the CC50 [16, 21]?
A: 6920 nM

Q: And the TGI ([16]; read-out: pTGI (converted))?
A: 1950 nM

Q: What about the GI50 [17] of the same compound?
A: 110 nM

Q: And the CC50 [17, 21]?
A: 25100 nM

Q: And the TGI ([17]; read-out: pTGI (converted))?
A: 2880 nM

Q: What about the GI50 [18] of the same compound?
A: 355 nM

Q: What about the CC50 [18, 21] of the same compound?
A: 15100 nM

Q: And the TGI ([18]; read-out: pTGI (converted))?
A: 2510 nM

Q: And the GI50 [19]?
A: 81.3 nM

Q: And the CC50 [19, 21]?
A: 5620 nM

Q: What about the TGI ([19]; read-out: pTGI (converted)) of the same compound?
A: 1350 nM

Q: What about the GI50 (Malme-3M) of the same compound?
A: 19.9 nM

Q: What about the CC50 (Malme-3M; [21]) of the same compound?
A: 33900 nM

Q: What about the TGI (Malme-3M; read-out: pTGI (converted)) of the same compound?
A: 324 nM

Q: And the GI50 (M14)?
A: 72.4 nM

Q: What about the CC50 (M14; [21]) of the same compound?
A: 19100 nM

Q: What about the TGI (M14; read-out: pTGI (converted)) of the same compound?
A: 1580 nM

Q: And the GI50 (SK-MEL-28)?
A: 34.7 nM

Q: And the CC50 (SK-MEL-28; [21])?
A: 5250 nM

Q: What about the TGI (SK-MEL-28; read-out: pTGI (converted)) of the same compound?
A: 1050 nM

Q: What about the GI50 [20] of the same compound?
A: 33.1 nM

Q: And the CC50 [20, 21]?
A: 3240 nM

Q: And the TGI ([20]; read-out: pTGI (converted))?
A: 282 nM
